Calls of active or inactive are those of the source. No cut-off for these calls is given here.
What was measured:
[1] = molecular target: T1, Ubiquitin carboxyl-terminal hydrolase isozyme L5 (Homo sapiens, UniProt Q9Y5K5); test: (§1) Inhibition of N-terminal His6-tagged recombinant human UCHL5 expressed in Escherichia coli BL21 (DE3) codon cells assessed as reduction in cleavage of Ubiquitin-Rhodamine110-glycine to Ubiquitin and Rhodamine110-glycine using Ub-Rho 110 as substrate incubated for 30 mins by fluorescence based assay
T1 sequence (Q9Y5K5 whole entry): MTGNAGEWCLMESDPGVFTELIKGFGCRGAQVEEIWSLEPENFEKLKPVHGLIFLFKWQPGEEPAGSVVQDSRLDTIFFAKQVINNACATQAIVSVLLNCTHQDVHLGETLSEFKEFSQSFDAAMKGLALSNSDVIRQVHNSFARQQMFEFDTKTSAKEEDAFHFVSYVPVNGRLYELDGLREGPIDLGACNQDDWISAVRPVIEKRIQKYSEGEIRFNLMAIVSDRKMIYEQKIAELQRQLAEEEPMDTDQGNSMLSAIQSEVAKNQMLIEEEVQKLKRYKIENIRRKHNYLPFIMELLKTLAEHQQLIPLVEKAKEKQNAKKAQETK
Summary of the method: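 His-tagged human UCHL5 from pET151 in E. coli BL21(DE3) codon+ RIL, Ni-NTA purified; 0.464 nM enzyme, 1 μM Ub-Rho in 50 mM Tris-HCl pH 7.5, 150 mM NaCl, 0.1 mg/ml ovalbumin, 0.5 mM EDTA, 2.5 mM DTT; started by enzyme addition.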

[2] = molecular target: T2, Ubiquitin carboxyl-terminal hydrolase isozyme L5 (Homo sapiens) (UniProt Q9Y5K5); test: Potency index, ratio of (R)-tiaprofenic acid IC50 to test compound IC50 for inhibition of N-terminal His6-tagged recombinant human UCHL5 expressed in Escherichia coli BL21 (DE3) codon cells incubated for 30 mins by fluorescence based assay
T2 sequence (whole entry): T1 sequence (Q9Y5K5 whole entry)

[3] = molecular target: T3, Ubiquitin carboxyl-terminal hydrolase isozyme L1 (Homo sapiens, UniProt P09936); test: as §1, with “of” for “of N-terminal His6-tagged”, “N-terminal MET and His6-tagged UCHL1 (Gln2 to Ala223 residues)” for “UCHL5”, “coli” for “coli BL21 (DE3) codon cells”
T3 sequence (P09936 whole entry): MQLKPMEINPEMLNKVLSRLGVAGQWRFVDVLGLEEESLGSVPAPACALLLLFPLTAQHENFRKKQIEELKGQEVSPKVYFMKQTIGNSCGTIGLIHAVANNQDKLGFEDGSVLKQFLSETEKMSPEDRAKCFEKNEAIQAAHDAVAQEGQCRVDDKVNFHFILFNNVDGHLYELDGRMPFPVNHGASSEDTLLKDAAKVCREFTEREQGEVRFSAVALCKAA
Summary of the method: (§2)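 Commercial enzymes at UCHL1 1.2 nM or UCHL3 32 pM, with 1 μM Ub-Rho in 50 mM Tris-HCl pH 7.5, 150 mM NaCl, 0.1 mg/ml ovalbumin, 0.5 mM EDTA, 2.5 mM DTT.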

[4] = molecular target: Ubiquitin carboxyl-terminal hydrolase isozyme L1 (Homo sapiens) (UniProt P09936); test: as above; summary of the method: as §2
Homo sapiens = species: Homo sapiens; test: as §1, with “[…] N-terminal GST/His6-tagged RPN13” for “expressed”, “substrate at 100 uM” for “substrate”, “assay relative to control” for “assay”
Summary of the method: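 UCHL5 (0.464 nM, His-tagged, Ni-NTA purified from E. coli) combined with separately expressed Rpn13 (915 nM); each derivative tested at 100 μM. Buffer 50 mM Tris-HCl pH 7.5, 150 mM NaCl, 0.1 mg/ml ovalbumin, 0.5 mM EDTA, 2.5 mM DTT. Reaction started with UCHL5; Ub-Rho 1 μM; fluorescence ex 485/em 535 nm read over 30 min at RT. n = 2 independent experiments.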

[5] = molecular target: T2, Ubiquitin carboxyl-terminal hydrolase isozyme L5 (Homo sapiens); test: Inhibition of UCHL5 in human MDA-MB-231 cells assessed as reduction in enzyme-Ub-VS conjugation at 25 to 50 uM preincubated for 30 mins followed by incubation with Ub-VS for 11 mins in presence of Ub-VS by Western blot analysis; format: cell-based; settings: dose 25-50 µM, time 41.0 min
Summary of the method: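 Lysate (20 μg protein) preincubated with inhibitor 30 min at RT in same buffer without detergent, then Ub-VS 1 μM for 11 min at RT; SDS quench, 12% SDS-PAGE, anti-UCHL5 and β-actin blot; 2 independent experiments.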

[6] = molecular target: T4, Ubiquitin carboxyl-terminal hydrolase isozyme L3 (Homo sapiens, UniProt P15374); test: (§3) Inhibition of recombinant human UCHL3 assessed as reduction in cleavage of Ubiquitin-Rhodamine110-glycine to Ubiquitin and Rhodamine110-glycine using Ub-Rho 110 as substrate incubated for 30 mins by fluorescence based assay; summary of the method: as §2
T4 sequence (P15374 whole entry): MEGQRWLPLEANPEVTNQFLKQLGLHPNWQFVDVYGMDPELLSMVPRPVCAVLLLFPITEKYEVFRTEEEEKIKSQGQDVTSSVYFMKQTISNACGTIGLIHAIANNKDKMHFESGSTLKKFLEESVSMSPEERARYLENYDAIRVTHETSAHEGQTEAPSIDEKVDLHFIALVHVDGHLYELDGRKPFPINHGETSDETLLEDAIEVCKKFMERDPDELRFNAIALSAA

[7] = molecular target: T5, Ubiquitin carboxyl-terminal hydrolase isozyme L3 (Homo sapiens) (UniProt P15374); test: as §3; summary of the method: as §2
T5 sequence (whole entry): T4 sequence (P15374 whole entry)

Row | SMILES | IC50 [1] [µM] | further results
1 | Nc1ccc(-c2cn(Cc3cc(C(=O)O)cc(-c4ccccc4C(=O)O)c3)nn2)cc1 | 80.5 | –
2 | CC(C(=O)O)c1ccc(C(=O)c2ccccc2)s1 (stereo not given) [TIAPROFENIC ACID] | 2950 | –
3 | O=C(O)c1cc(Cn2cc(-c3cccnc3)nn2)cc(-c2ccccc2C(=O)O)c1 | 252 | –
4 | Nc1ccc(-c2cn(Cc3cc(C(=O)O)cc(-c4ccc(C(=O)O)cc4)c3)nn2)cc1 | 284 | –
5 | Nc1ccc(-c2cn(Cc3cccc(-c4ccccc4C(=O)O)c3)nn2)cc1 | 116 | –
6 | NS(=O)(=O)Nc1ccc(-c2cn(Cc3cc(C(=O)O)cc(-c4ccccc4C(=O)O)c3)nn2)cc1 | 84.5 | –
7 | O=C(O)c1cc(Cn2cc(-c3ccc(NC(=O)c4ccccc4)cc3)nn2)cc(-c2ccccc2C(=O)O)c1 | 215 | –
8 | CC(C(=O)O)c1ccc(C(=O)c2cccc(-c3ccccc3C(=O)O)c2)s1 (stereo not given) | 89.1 | Ratio IC50 [2]: 33
9 | CC(=O)Nc1ccc(-c2cn(Cc3cc(C(=O)O)cc(-c4ccccc4C(=O)O)c3)nn2)cc1 | 80.9 | –
10 | Nc1cccc(-c2cn(Cc3cc(C(=O)O)cc(-c4ccccc4C(=O)O)c3)nn2)c1 | 72.6 | –
11 | CC(=O)Nc1cccc(-c2cn(Cc3cc(C(=O)O)cc(-c4ccccc4C(=O)O)c3)nn2)c1 | 96.2 | –
12 | CC(C(=O)O)c1ccc(C(=O)c2cccc(-c3occc3C(=O)O)c2)s1 (stereo not given) | 75.7 | –
13 | Nc1ccc(-c2cn(Cc3cc(C(=O)O)cc(-c4cccc(C(=O)O)c4)c3)nn2)cc1 | 32.9 | IC50 [3]: 92 µM; inhibition [4]: Dose-dependent effect; inhibition (Homo sapiens): 70%; inhibition [5]: Active; IC50 [6]: 74 µM; inhibition [7]: Dose-dependent effect

Reference: ChEMBL document CHEMBL4680319, “Synthesis and evaluation of tiaprofenic acid-derived UCHL5 deubiquitinase inhibitors” (Bioorg Med Chem, 2021)
